Data: ChEMBL document CHEMBL5649168, “Discovery of a selective catalytic p300/CBP inhibitor that targets lineage-specific tumours” (Nature, 2017)
The source made the active and inactive calls. No cut-off for these calls is given here.

What was measured:
NCI-H1930 = assay: Antiproliferative activity against human NCI-H1930 cells assessed as inhibition of cell viability incubated for 3 to 5 days by Celltiter-Glo luminescent assay; format: functional, cell-based
HCC1599 = assay: Antiproliferative activity against human HCC1599 cells assessed as inhibition of cell viability incubated for 3 to 5 days by Celltiter-Glo luminescent assay; format: functional, cell-based
[1] = AUC in CB17 SCID mouse xenografted with LuCaP-77 CR cell at 50 mg/kg, ip administered for 7 days; format: ADME, organism-based; settings: in vivo, time 7 day
[2] = biological target: Serine/threonine-protein kinase TAO2 (Homo sapiens, UniProt Q9UL54); assay: Inhibition of TAOK2 (unknown origin)
Chain of Serine/threonine-protein kinase TAO2 (Q9UL54 whole entry): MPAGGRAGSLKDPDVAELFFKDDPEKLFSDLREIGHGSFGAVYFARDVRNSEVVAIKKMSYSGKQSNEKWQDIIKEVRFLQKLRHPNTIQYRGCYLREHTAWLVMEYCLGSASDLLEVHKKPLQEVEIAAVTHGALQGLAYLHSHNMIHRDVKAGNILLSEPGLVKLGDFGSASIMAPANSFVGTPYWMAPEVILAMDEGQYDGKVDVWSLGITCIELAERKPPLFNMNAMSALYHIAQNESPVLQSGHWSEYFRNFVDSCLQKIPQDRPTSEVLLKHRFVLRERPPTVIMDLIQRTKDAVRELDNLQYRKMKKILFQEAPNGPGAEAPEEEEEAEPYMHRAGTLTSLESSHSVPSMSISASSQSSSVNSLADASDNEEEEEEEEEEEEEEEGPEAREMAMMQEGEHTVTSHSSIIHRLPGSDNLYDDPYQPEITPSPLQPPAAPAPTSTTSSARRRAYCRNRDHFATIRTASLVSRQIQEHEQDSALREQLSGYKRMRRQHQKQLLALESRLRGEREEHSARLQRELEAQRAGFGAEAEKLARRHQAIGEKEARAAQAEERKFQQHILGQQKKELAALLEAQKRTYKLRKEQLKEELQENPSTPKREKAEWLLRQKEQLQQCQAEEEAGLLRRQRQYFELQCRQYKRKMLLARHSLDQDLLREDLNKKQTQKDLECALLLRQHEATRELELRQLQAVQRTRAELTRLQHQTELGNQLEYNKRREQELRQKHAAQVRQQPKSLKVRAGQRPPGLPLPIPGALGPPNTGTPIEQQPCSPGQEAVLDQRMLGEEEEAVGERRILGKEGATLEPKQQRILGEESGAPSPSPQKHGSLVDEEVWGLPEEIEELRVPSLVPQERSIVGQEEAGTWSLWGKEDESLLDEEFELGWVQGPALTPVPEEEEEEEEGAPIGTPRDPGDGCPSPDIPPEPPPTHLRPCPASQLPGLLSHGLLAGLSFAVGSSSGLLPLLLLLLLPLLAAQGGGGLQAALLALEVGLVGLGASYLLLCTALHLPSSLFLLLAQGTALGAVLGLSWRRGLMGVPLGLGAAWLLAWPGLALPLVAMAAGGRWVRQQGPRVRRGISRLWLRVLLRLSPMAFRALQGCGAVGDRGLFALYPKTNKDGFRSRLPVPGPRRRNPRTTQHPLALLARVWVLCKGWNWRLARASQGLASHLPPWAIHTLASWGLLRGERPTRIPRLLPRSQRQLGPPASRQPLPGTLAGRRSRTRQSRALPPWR

[3] = biological target: Death-associated protein kinase 3 (Homo sapiens, UniProt O43293); assay: Inhibition of ZIPK (unknown origin)
LuCaP-77 CR cell = settings: Homo sapiens, dose 100.0 mg/kg, time 7.0 day
[4] = biological target: Rho-associated protein kinase 1 (Homo sapiens, UniProt Q13464); assay: Inhibition of Rock1 (unknown origin)
[5] = biological target: Inhibitor of nuclear factor kappa-B kinase subunit epsilon (Homo sapiens, UniProt Q14164); assay: Inhibition of IKKE (unknown origin)
Chain of Inhibitor of nuclear factor kappa-B kinase subunit epsilon (Q14164 whole entry): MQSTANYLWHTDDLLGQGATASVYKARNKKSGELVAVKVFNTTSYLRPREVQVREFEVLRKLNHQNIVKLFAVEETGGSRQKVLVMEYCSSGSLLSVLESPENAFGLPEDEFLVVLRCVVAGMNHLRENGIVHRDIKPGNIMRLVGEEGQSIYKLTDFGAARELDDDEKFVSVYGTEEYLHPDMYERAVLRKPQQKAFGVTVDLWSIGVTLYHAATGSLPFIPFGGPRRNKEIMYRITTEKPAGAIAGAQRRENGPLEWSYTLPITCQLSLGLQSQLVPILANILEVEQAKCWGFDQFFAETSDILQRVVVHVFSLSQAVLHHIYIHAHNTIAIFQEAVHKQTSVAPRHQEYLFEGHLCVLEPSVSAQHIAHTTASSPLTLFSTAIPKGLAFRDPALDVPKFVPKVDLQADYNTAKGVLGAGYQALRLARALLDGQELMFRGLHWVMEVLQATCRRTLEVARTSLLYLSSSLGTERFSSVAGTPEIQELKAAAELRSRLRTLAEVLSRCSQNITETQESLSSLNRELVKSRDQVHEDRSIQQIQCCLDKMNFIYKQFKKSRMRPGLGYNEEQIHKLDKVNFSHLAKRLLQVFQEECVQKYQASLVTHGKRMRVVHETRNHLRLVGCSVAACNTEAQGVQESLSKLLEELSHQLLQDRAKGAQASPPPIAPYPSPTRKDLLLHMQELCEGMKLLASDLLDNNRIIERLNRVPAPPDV

[6] = Toxicity in CB17 SCID mouse xenografted with human LuCaP-77 CR cell assessed as body weight loss at 100 mg/kg, ip BID administered for 7 days relative to control; format: organism-based; settings: in vivo, 168 h, time 7 day
DB = assay: Antiproliferative activity against human DB cells assessed as inhibition of cell viability incubated for 3 to 5 days by Celltiter-Glo luminescent assay; format: functional, cell-based
[7] = Ratio of drug concentration in brain to plasma in CB17 SCID mouse xenografted with LuCaP-77 CR cell at 50 mg/kg, po measured after 24 hrs
[8] = biological target: Tyrosine-protein kinase JAK3 (Homo sapiens, UniProt P52333); assay: Inhibition of JAK3 (unknown origin)
[9] = biological target: Proto-oncogene tyrosine-protein kinase receptor Ret (Homo sapiens, UniProt P07949); assay: Inhibition of Ret (unknown origin)
NCI-H522 = assay: Antiproliferative activity against human NCI-H522 cells assessed as inhibition of cell viability incubated for 3 to 5 days by Celltiter-Glo luminescent assay; format: functional, cell-based
Calu-6 = assay: Antiproliferative activity against human Calu-6 cells assessed as inhibition of cell viability incubated for 3 to 5 days by Celltiter-Glo luminescent assay; format: functional, cell-based
[10] = biological target: Protein kinase C theta type (Homo sapiens, UniProt Q04759); assay: Inhibition of PKCtheta (unknown origin)
NCI-H661 = assay: Antiproliferative activity against human NCI-H661 cells assessed as inhibition of cell viability incubated for 3 to 5 days by Celltiter-Glo luminescent assay; format: functional, cell-based
[11] = biological target: Tyrosine-protein kinase JAK2 (Homo sapiens, UniProt O60674); assay: Inhibition of JAK2 (unknown origin)
Chain of Tyrosine-protein kinase JAK2 (O60674 whole entry): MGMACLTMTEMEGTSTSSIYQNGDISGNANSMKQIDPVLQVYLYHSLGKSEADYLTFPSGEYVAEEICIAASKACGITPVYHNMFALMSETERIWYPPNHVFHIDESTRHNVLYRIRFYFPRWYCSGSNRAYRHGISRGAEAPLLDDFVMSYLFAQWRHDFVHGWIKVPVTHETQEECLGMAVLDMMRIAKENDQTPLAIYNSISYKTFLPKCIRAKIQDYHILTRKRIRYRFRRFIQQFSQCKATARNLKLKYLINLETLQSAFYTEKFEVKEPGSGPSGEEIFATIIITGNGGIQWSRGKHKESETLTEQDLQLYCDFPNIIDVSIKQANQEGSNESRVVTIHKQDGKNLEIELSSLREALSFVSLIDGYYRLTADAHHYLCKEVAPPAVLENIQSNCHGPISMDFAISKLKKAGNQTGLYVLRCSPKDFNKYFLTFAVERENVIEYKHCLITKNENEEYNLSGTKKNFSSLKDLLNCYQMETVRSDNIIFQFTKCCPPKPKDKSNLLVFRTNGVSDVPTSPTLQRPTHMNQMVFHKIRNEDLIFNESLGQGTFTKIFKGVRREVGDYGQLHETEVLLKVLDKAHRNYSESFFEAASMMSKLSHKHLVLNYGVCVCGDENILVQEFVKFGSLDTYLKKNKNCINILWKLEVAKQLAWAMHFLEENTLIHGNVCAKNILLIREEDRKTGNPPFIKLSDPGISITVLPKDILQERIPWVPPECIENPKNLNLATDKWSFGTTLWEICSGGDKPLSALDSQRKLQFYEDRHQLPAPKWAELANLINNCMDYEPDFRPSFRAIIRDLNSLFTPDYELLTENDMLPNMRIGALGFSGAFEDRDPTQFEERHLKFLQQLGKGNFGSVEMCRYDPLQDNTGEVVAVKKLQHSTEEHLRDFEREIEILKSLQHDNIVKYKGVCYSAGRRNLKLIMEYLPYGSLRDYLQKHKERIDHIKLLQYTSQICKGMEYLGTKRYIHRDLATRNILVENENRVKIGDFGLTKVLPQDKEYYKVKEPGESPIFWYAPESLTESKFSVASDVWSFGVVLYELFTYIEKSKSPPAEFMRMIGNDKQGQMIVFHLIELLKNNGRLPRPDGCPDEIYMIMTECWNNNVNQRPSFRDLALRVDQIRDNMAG

[12] = biological target: Fibroblast growth factor receptor 1 (Homo sapiens, UniProt P11362); assay: Inhibition of FGFR1 (unknown origin)
Chain of Fibroblast growth factor receptor 1 (P11362 whole entry): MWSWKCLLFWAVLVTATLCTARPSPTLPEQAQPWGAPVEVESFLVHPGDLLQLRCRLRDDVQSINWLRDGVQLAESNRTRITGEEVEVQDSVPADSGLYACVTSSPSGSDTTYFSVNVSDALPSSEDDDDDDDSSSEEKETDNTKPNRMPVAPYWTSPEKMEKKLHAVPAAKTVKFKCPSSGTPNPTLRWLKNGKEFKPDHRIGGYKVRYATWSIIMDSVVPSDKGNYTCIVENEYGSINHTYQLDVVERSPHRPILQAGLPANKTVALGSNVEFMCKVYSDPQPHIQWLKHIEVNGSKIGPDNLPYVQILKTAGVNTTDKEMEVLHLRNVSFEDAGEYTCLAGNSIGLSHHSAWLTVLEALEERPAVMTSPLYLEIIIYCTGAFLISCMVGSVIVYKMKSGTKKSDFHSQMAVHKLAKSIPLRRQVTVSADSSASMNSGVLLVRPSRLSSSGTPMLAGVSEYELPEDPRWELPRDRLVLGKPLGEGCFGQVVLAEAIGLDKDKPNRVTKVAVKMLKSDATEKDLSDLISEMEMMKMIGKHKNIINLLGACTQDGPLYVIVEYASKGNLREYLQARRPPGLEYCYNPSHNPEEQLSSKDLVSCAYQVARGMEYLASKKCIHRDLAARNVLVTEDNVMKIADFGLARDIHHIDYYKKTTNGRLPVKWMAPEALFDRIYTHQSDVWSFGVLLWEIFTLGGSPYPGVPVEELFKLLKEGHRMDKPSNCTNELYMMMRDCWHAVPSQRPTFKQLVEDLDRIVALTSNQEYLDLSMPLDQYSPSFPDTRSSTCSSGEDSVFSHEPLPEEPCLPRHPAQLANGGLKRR

HCC70 = assay: Antiproliferative activity against human HCC70 cells assessed as inhibition of cell viability incubated for 3 to 5 days by Celltiter-Glo luminescent assay; format: functional, cell-based
[13] = biological target: Dual specificity mitogen-activated protein kinase kinase 1 (Homo sapiens, UniProt Q02750); assay: Inhibition of MEK1 (unknown origin)
cells [14] = settings: Homo sapiens, SC-1
U-2940 = assay: Antiproliferative activity against human U-2940 cells assessed as inhibition of cell viability incubated for 3 to 5 days by Celltiter-Glo luminescent assay; format: functional, cell-based
OCI-Ly18 = assay: Antiproliferative activity against human OCI-Ly18 cells assessed as inhibition of cell viability incubated for 3 to 5 days by Celltiter-Glo luminescent assay; format: functional, cell-based
Focal adhesion kinase 1 = Focal adhesion kinase 1 (Homo sapiens, UniProt Q05397); assay: Inhibition of FAK (unknown origin)
Chain of Focal adhesion kinase 1 (Q05397 whole entry): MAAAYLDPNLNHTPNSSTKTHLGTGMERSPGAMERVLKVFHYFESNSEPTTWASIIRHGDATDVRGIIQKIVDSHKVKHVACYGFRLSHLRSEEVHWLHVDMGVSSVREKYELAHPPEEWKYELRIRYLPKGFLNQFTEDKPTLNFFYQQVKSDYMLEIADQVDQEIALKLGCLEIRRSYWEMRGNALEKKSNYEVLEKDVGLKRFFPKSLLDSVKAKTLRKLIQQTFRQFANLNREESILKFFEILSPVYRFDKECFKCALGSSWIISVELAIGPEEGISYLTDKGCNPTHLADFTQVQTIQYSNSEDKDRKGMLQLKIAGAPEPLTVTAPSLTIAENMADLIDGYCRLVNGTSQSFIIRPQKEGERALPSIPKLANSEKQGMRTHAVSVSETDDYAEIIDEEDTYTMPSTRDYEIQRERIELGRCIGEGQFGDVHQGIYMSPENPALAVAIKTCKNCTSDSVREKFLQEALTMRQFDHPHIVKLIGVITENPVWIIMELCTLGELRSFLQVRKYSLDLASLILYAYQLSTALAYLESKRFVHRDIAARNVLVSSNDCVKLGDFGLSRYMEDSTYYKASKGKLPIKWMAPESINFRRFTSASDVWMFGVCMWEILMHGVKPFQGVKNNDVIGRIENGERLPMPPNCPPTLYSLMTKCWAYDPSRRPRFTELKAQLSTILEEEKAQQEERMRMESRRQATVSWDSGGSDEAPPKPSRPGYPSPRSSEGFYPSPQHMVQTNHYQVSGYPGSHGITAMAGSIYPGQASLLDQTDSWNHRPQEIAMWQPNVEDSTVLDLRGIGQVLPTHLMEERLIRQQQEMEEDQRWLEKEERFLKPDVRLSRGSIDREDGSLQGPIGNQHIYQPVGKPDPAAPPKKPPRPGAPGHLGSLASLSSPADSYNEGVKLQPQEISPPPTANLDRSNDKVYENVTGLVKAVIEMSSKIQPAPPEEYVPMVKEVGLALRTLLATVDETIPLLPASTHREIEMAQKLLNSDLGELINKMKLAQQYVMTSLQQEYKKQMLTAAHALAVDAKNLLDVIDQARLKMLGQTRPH

OCI-Ly7 = assay: Antiproliferative activity against human OCILY7 cells assessed as inhibition of cell viability incubated for 3 to 5 days by Celltiter-Glo luminescent assay; format: functional, cell-based
cells [15] = settings: Homo sapiens, MINO
Wee1-like protein kinase = Wee1-like protein kinase (Homo sapiens, UniProt P30291); assay: Inhibition of Wee1 (unknown origin)
G-361 = assay: Antiproliferative activity against human G361 cells assessed as inhibition of cell viability incubated for 3 to 5 days by Celltiter-Glo luminescent assay; format: functional, cell-based
JVM-2 = assay: Antiproliferative activity against human JVM-2 cells assessed as inhibition of cell viability incubated for 3 to 5 days by Celltiter-Glo luminescent assay; format: functional, cell-based
BT-20 = assay: Antiproliferative activity against human BT-20 cells assessed as inhibition of cell viability incubated for 3 to 5 days by Celltiter-Glo luminescent assay; format: functional, cell-based
[16] = biological target: Rho-associated protein kinase 2 (Homo sapiens, UniProt O75116); assay: Inhibition of Rock2 (unknown origin)
CAL-120 = assay: Antiproliferative activity against human CAL-120 cells assessed as inhibition of cell viability incubated for 3 to 5 days by Celltiter-Glo luminescent assay; format: functional, cell-based
[17] = biological target: Proto-oncogene tyrosine-protein kinase Src (Homo sapiens, UniProt P12931); assay: Inhibition of Src (unknown origin)
[18] = biological target: Histone acetyltransferase p300 (Homo sapiens, UniProt Q09472)
[19] = biological target: CREB-binding protein/Histone acetyltransferase p300 (Homo sapiens, UniProt Q09472+Q92793); assay: Inhibition of p300/CBP in human 22Rv1 cells assessed as reduction in H3K18Ac level incubated for 3 hrs by Hoechst 33342 staining based high content microscopy analysis; format: cell-based
In short: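 Cells received an 8-point half-log dilution series from 10 µM. They were then fixed in 10% formaldehyde (10 min, RT), permeabilised with 0.1% Triton X-100 and blocked with 1% BSA for 1 h. Primary antibodies were applied overnight at 4 °C, followed by Alexa488 anti-rabbit, Alexa555 anti-mouse and Hoechst 33342 for 1 h. Fifteen fields per well were imaged and average mean intensity taken. EC50 came from a sigmoidal fit.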

[20] = Half life in CB17 SCID mouse xenografted with LuCaP-77 CR cell at 100 mg/kg, ip administered for 7 days; format: ADME, organism-based; settings: in vivo, time 7 day
Granta-519 = assay: Antiproliferative activity against human Granta-519 cells assessed as inhibition of cell viability incubated for 3 to 5 days by Celltiter-Glo luminescent assay; format: functional, cell-based
CWR22R = assay: Antiproliferative activity against human 22Rv1 cells assessed as inhibition of cell viability incubated for 3 to 5 days by Celltiter-Glo luminescent assay; format: functional, cell-based
Daudi = assay: Antiproliferative activity against human Daudi cells assessed as inhibition of cell viability incubated for 3 to 5 days by Celltiter-Glo luminescent assay; format: functional, cell-based
[21] = Cmax in CB17 SCID mouse xenografted with LuCaP-77 CR cell at 50 mg/kg, ip administered for 7 days; format: ADME, organism-based; settings: in vivo, time 7 day

## CNC(=O)Nc1ccc2c(c1)CC[C@@]21OC(=O)N(CC(=O)N(Cc2ccc(F)cc2)[C@@H](C)C(F)(F)F)C1=O [A-485]
NCI-H1930
  EC50: > 10 µM
HCC1599
  EC50: 4.85 µM
[1]
  AUC at 168 h: 91200 ng·h/mL
[2]
  IC50: > 10 µM
[3]
  IC50: > 10 µM
LuCaP-77 CR cell
  inhibition: inactive
[4]
  IC50: > 10 µM
[5]
  IC50: > 10 µM
[6]
  Activity: 9%
DB
  EC50: 770 nM
[7]
  Kp at 24 h: 0.097
[8]
  IC50: > 10 µM
[9]
  IC50: > 10 µM
NCI-H522
  EC50: 3.52 µM
Calu-6
  EC50: 8.57 µM
[10]
  IC50: > 10 µM
NCI-H661
  EC50: 7.66 µM
[11]
  IC50: > 10 µM
[12]
  IC50: > 10 µM
HCC70
  EC50: > 10 µM
[13]
  IC50: > 10 µM
Cells [14]
  EC50: 1690 nM
U-2940
  EC50: 1330 nM
OCI-Ly18
  EC50: 320 nM
Focal adhesion kinase 1
  IC50: > 10 µM
OCI-Ly7
  EC50: 1810 nM
Cells [15]
  EC50: 530 nM
Wee1-like protein kinase
  IC50: > 10 µM
G-361
  EC50: 3.77 µM
JVM-2
  EC50: > 10 µM
BT-20
  EC50: 340 nM
[16]
  IC50: > 10 µM
CAL-120
  EC50: > 10 µM
[17]
  IC50: > 10 µM
[18]
  T1/2: 8.85 min
[19]
  INH: 1.14 µM
[20]
  half-life: 102 min
Granta-519
  EC50: 3.28 µM
CWR22R
  EC50: 320 nM
Daudi
  EC50: 430 nM
[21]
  Cmax: 14700 ng/mL
